From ChEMBL document CHEMBL3525963, “Tissue distribution and elimination of [14C]apixaban in rats” (Drug Metab Dispos, 2011)

Legend:
Muscle tissue [1] = assay: Biodistribution in female Sprague-Dawley rat muscle at 5 mg/kg, po administered as single dose measured after 8 hrs; format: ADME, organism-based; design: dose 5 mg/kg, dosed compound name [14C]-apixaban, route oral; settings: in vivo
In short: (§1)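 [¹⁴C]Apixaban given by oral gavage at 5 mg/kg (100 μCi/kg) in 0.5% Tween 80 in Labrafil (1.0 mg/mL dosing solution) to rats fasted overnight through 4 h post-dose. One rat per time point; carcass frozen in hexane/dry ice. Quantitative whole-body autoradiography used 40 µm sagittal sections and a phosphor imaging plate calibrated with [¹⁴C]glucose standards (0.001–6.5 μCi/g). Read-out in µg eq apixaban/g; LLOQ 0.037 μg eq/g.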

Rattus norvegicus [2] = assay: Biodistribution in female Sprague-Dawley rat kidney cortex at 5 mg/kg, po administered as single dose measured after 24 hrs; format: ADME, organism-based; design: dose 5 mg/kg, dosed compound name [14C]-apixaban, route oral; settings: in vivo
In short: (§2)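 Quantitative whole-body autoradiography was run after a single 5 mg/kg (100 μCi/kg) oral gavage to fasted female or pregnant SD rats, one rat per time point. Carcasses were frozen in hexane/dry ice, and 40 µm sagittal sections were dried at −20°C for at least 48 h. Sections were exposed to a phosphor plate alongside [14C]glucose standards (0.001–6.5 µCi/g). Results are µg eq/g, with LLOQ 0.037 µg eq/g.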

Heart [3] = assay: Biodistribution in female Sprague-Dawley rat heart at 5 mg/kg, po administered as single dose measured after 8 hrs; format: ADME, organism-based; design: dose 5 mg/kg, dosed compound name [14C]-apixaban, route oral; settings: in vivo; in short: as §2
[4] = Drug excretion in Sprague-Dawley rat urine assessed as apixaban level at 30 mg/kg, po by HPLC method; settings: read-out: Compound recovery
Harderian gland = assay: Biodistribution in male Sprague-Dawley rat harderian gland at 5 mg/kg, po administered as single dose measured after 1 hr; format: ADME, organism-based; design: dose 5 mg/kg, dosed compound name [14C]-apixaban, route oral; settings: in vivo; in short: as §1
Rattus norvegicus [5] = assay: Biodistribution in fetal brain of pregnant Sprague-Dawley rat at 5 mg/kg, po administered as single dose measured after 48 hrs; format: ADME, organism-based; design: dose 5 mg/kg, dosed compound name [14C]-apixaban, route oral; settings: in vivo; in short: as §2
Heart [6] = assay: Biodistribution in male Sprague-Dawley rat heart at 5 mg/kg, po administered as single dose measured after 8 hrs; format: ADME, organism-based; design: dose 5 mg/kg, dosed compound name [14C]-apixaban, route oral; settings: in vivo
In short: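 [14C]apixaban (1.0 mg/mL, 20 μCi/mL) in 0.5% Tween 80 in Labrafil, given by oral gavage at 100 μCi/kg to male rats (225-252 g) fasted overnight through 4 h post-dose. One rat per time point. Carcasses frozen in hexane/dry ice and cut into 40 µm sagittal sections. QWBA read on phosphor plates against [14C]glucose standards, reported as µg eq/g. LLOQ 0.037 µg eq/g.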

Heart [7] = assay: Biodistribution in pregnant Sprague-Dawley rat heart at 5 mg/kg, po administered as single dose measured after 48 hrs; format: ADME, organism-based; design: dose 5 mg/kg, dosed compound name [14C]-apixaban, route oral; settings: in vivo
In short: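 Fasted pregnant SD rats (n=6, 270-319 g) each received one oral gavage dose of [14C]apixaban, 5 mg/kg (100 μCi/kg), in 0.5% Tween 80/Labrafil. One rat was killed at each of 0.5, 1, 4, 8, 24 and 48 h. Carcasses were frozen in hexane/dry ice, cut into 40 µm sagittal sections, exposed to phosphor plates and quantified against [14C]glucose standards as µg eq/g. LLOQ was 0.037 µg eq/g.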

Pancreas = assay: Biodistribution in female Sprague-Dawley rat pancreas at 5 mg/kg, po administered as single dose measured after 8 hrs; format: ADME, organism-based; design: dose 5 mg/kg, dosed compound name [14C]-apixaban, route oral; settings: in vivo; in short: as §1
Rattus norvegicus [8] = assay: Biodistribution in female Sprague-Dawley rat kidney cortex at 5 mg/kg, po administered as single dose measured after 0.5 hrs; format: ADME, organism-based; design: dose 5 mg/kg, dosed compound name [14C]-apixaban, route oral; settings: in vivo
In short: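 [14C]apixaban (20 μCi/mL in dosing solution) in 0.5% Tween 80 in Labrafil given by oral gavage to fasted female rats, 206-213 g, at 100 μCi/kg. One rat per time point was euthanized and snap-frozen. Sagittal 40 µm whole-body sections were read by QWBA phosphor imaging against [14C]glucose standards. Results are in µg eq apixaban/g, with LLOQ 0.037 μg eq/g.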

Adrenal gland = assay: Biodistribution in female Sprague-Dawley rat adrenal gland at 5 mg/kg, po administered as single dose measured after 24 hrs; format: ADME, organism-based; design: dose 5 mg/kg, dosed compound name [14C]-apixaban, route oral; settings: in vivo; in short: as §2
Rattus norvegicus [9] = assay: Biodistribution in fetal liver of pregnant Sprague-Dawley rat at 5 mg/kg, po administered as single dose measured after 0.5 hrs; format: ADME, organism-based; design: dose 5 mg/kg, dosed compound name [14C]-apixaban, route oral; settings: in vivo
In short: (§3)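 Pregnant rats, 270-319 g and fasted overnight, received [14C]apixaban by oral gavage at 100 μCi/kg in 0.5% Tween 80/Labrafil. One dam per time point was euthanized and frozen in hexane/dry ice. Fetal tissue radioactivity was measured by QWBA on 40 µm sagittal sections calibrated with [14C]glucose standards. Values are in µg eq/g, with LLOQ 0.037 μg eq/g.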

Rattus norvegicus [10] = assay: Biodistribution in fetal blood of pregnant Sprague-Dawley rat at 5 mg/kg, po administered as single dose measured after 8 hrs; format: ADME, organism-based; design: dose 5 mg/kg, dosed compound name [14C]-apixaban, route oral; settings: in vivo; in short: as §3
Rattus norvegicus [11] = assay: Biodistribution in female Sprague-Dawley rat bone marrow at 5 mg/kg, po administered as single dose measured after 24 hrs; format: ADME, organism-based; design: dose 5 mg/kg, dosed compound name [14C]-apixaban, route oral; settings: in vivo; in short: as §2
Muscle tissue [12] = assay: Biodistribution in pregnant Sprague-Dawley rat muscle at 5 mg/kg, po administered as single dose measured after 1 hr; format: ADME, organism-based; design: dose 5 mg/kg, dosed compound name [14C]-apixaban, route oral; settings: in vivo
Heart [13] = assay: Biodistribution in male Sprague-Dawley rat heart at 5 mg/kg, po administered as single dose measured after 1 hr; format: ADME, organism-based; design: dose 5 mg/kg, dosed compound name [14C]-apixaban, route oral; settings: in vivo; in short: as §1
Brain = assay: Biodistribution in female Sprague-Dawley rat brain at 5 mg/kg, po administered as single dose measured after 8 hrs; format: ADME, organism-based; design: dose 5 mg/kg, dosed compound name [14C]-apixaban, route oral; settings: in vivo
In short: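 [14C]Apixaban (1.0 mg/mL, 20 μCi/mL in 0.5% Tween 80 in Labrafil) given as a single oral gavage of 5 mg/kg (100 μCi/kg) to fasted female SD rats, one rat per time point. Carcasses were frozen in hexane/dry ice and cut into 40 µm sagittal sections for QWBA against [14C]glucose standards. Brain radioactivity is reported as µg eq/g, with LLOQ 0.037 µg eq/g.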

Blood [14] = assay: AUC (0 to infinity) in lactating Sprague-Dawley rat blood at 5 mg/kg, po administered as single dose; format: ADME, organism-based; design: time infinity, dose 5 mg/kg, dosed compound name [14C]-apixaban, route oral; settings: in vivo
Muscle tissue [15] = assay: Biodistribution in pregnant Sprague-Dawley rat muscle at 5 mg/kg, po administered as single dose measured after 8 hrs; format: ADME, organism-based; design: dose 5 mg/kg, dosed compound name [14C]-apixaban, route oral; settings: in vivo
Blood [16] = assay: Biodistribution in male Sprague-Dawley rat blood at 5 mg/kg, po administered as single dose measured after 4 hrs; format: ADME, organism-based; design: dose 5 mg/kg, dosed compound name [14C]-apixaban, route oral; settings: in vivo; in short: as §1
Spleen = assay: Biodistribution in pregnant Sprague-Dawley rat spleen at 5 mg/kg, po administered as single dose measured after 8 hrs; format: ADME, organism-based; design: dose 5 mg/kg, dosed compound name [14C]-apixaban, route oral; settings: in vivo
[17] = Drug metabolism in Sprague-Dawley rat milk assessed as apixaban level at 5 mg/kg, po after 1 to 24 hrs by HPLC method; format: ADME, organism-based; design: dose 5 mg/kg, dosed compound name [14C]-apixaban, route oral; settings: in vivo
In short: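 After a 5 mg/kg oral dose, samples were radioprofiled by HPLC. The column was C18 with a 0.4% formic acid (pH 3.2)/acetonitrile gradient at 0.7 mL/min. Fractions were collected every 0.25 min and counted for radioactivity. Peaks were identified by ESI LC/MS/MS against synthetic standards. Milk was taken at 1, 6, 12 and 24 h.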

Liver = assay: Biodistribution in pregnant Sprague-Dawley rat liver at 5 mg/kg, po administered as single dose measured after 24 hrs; format: ADME, organism-based; design: dose 5 mg/kg, dosed compound name [14C]-apixaban, route oral; settings: in vivo

With `COc1ccc(-n2nc(C(N)=O)c3c2C(=O)N(c2ccc(N4CCCC[14C]4=O)cc2)CC3)cc1` the Radiolabel recovery (Muscle tissue [1]) was 0.08 ugequiv/g, the Radiolabel recovery (Rattus norvegicus [2]) was “Not detected assumed BLQ” and the Radiolabel recovery (Heart [3]) was 0.11 ugequiv/g. The dose excreted [4] was 93%, the Radiolabel recovery (Harderian gland) was 0.69 ugequiv/g and the Radiolabel recovery (Rattus norvegicus [5]) was “Not detected assumed BLQ”. The Radiolabel recovery (Heart [6]) was 0.08 ugequiv/g, the Radiolabel recovery (Heart [7]) was “Not detected assumed BLQ” and the Radiolabel recovery (Pancreas) was 0.19 ugequiv/g. The Radiolabel recovery (Rattus norvegicus [8]) was 0.82 ugequiv/g, the Radiolabel recovery (Adrenal gland) was “Not detected assumed BLQ” and the Radiolabel recovery (Rattus norvegicus [9]) was 0.16 ugequiv/g. The Radiolabel recovery (Rattus norvegicus [10]) was 0.07 ugequiv/g, the Radiolabel recovery (Rattus norvegicus [11]) was “Not detected assumed BLQ” and the Radiolabel recovery (Muscle tissue [12]) was 0.46 ugequiv/g. The Radiolabel recovery (Heart [13]) was 0.7 ugequiv/g, the Radiolabel recovery (Brain) was < 0.037 ugequiv/g and the AUC (Blood [14]) was 1960 ngequiv.hr/g. The Radiolabel recovery (Muscle tissue [15]) was 0.05 ugequiv/g, the Radiolabel recovery (Blood [16]) was 0.6 ugequiv/g and the Radiolabel recovery (Spleen) was 0.05 ugequiv/g. The Compound recovery [17] was > 96% and the Radiolabel recovery (Liver) was 0.12 ugequiv/g.
